Laboratory results published in paper PMC3466776 (Biochemistry, 2012).

Key:
[1] = read-out: Kd for Ca^2+; cited from earlier work
CaMWT = CaMWT (Rattus norvegicus, UniProt P0DP29); experiment: Stopped-flow Ca^2+ dissociation kinetics of CaMWT; type: binding; conditions: for number of Ca^2+ ions released, phase 1, CaMWT / number of Ca^2+ ions released, phase 2, CaMWT: 0.03 relative amplitude = one Ca^2+ ion; for amplitude 1 (relative quin-2 fluorescence change), CaMWT: as koff1, CaMWT; for amplitude 1 (relative quin-2 fluorescence change), CaMWT / amplitude 2 (relative quin-2 fluorescence change), CaMWT: mean ± SD of 3-8 experiments; for amplitude 2 (relative quin-2 fluorescence change), CaMWT: as koff2, CaMWT
Procedure, shortened: (§1)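 Rat His-CaM (2 μM) with 20 μM CaCl2, alone or with 2 μM synthetic AC1 or AC8 CaMBD peptide, is mixed 1:1 with 150 μM quin-2. These are pre-mix concentrations. Buffer is 20 mM MOPS pH 7.4, 100 mM KCl, 1 mM MgCl2, at 22 °C. Quin-2 fluorescence is read with excitation at 334 nm and a 405 nm cutoff filter. Five to eight runs are averaged and fit single- or double-exponentially. A relative amplitude of 0.03 equals one Ca2+. Values are mean ± SD of ≥3 averages.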

CaM12 = CaM12 (Rattus norvegicus, UniProt P0DP29, D21A/D57A); experiment: Stopped-flow Ca^2+ dissociation kinetics of CaM12; type: binding; conditions: for amplitude 1 (relative quin-2 fluorescence change), CaM12: as koff1, CaM12, 22 °C; for amplitude 1 (relative quin-2 fluorescence change), CaM12 / amplitude 2 (relative quin-2 fluorescence change), CaM12: mean ± SD of 3-8 experiments; for amplitude 2 (relative quin-2 fluorescence change), CaM12: as koff2, CaM12, 22 °C
Procedure, shortened: as §1

CaM34 = CaM34 (Rattus norvegicus, UniProt P0DP29, D130A/D94A); experiment: Stopped-flow Ca^2+ dissociation kinetics of CaM34; type: binding; conditions: mean ± SD of 3-8 experiments; for amplitude 2 (relative quin-2 fluorescence change), CaM34: as koff2, CaM34, 22 °C
Procedure, shortened: as §1

[2] = CaM12 with peptide, single-exponential fit, 22 °C, n = 3

For COc1cc(N(CC(=O)O)CC(=O)O)c2nc(COc3cc(C)ccc3N(CC(=O)O)CC(=O)O)ccc2c1 [quin-2], the Kd [1] is listed as about 60 nM.
In the case of GSRPQRLLWQTAVRHITEQRFIHGH [AC8-Nt], the “number of Ca^2+ ions released, phase 1, CaMWT” value (“number … phase 1, CaMWT” below) (CaMWT; 22 °C) is reported as 1, the “number of Ca^2+ ions released, phase 2, CaMWT” value (shortened to “number … phase 2, CaMWT”) (CaMWT; 22 °C) is reported as 1 and the “total Ca^2+ released in measurable phases, CaMWT” value (“total Ca^2+ released” for short) (CaMWT; CaMWT with peptide, 22 °C) is reported as 2 mol. The “amplitude 1 (relative quin-2 fluorescence change), CaMWT” value (CaMWT; 22 °C) was 0.029 ± 0.008, the “amplitude 2 (relative quin-2 fluorescence change), CaMWT” value (CaMWT; 22 °C) was 0.027 ± 0.007 and the “amplitude 1 (relative quin-2 fluorescence change), CaM12” value (CaM12) was 0.017 ± 0.002. For the same compound, the “amplitude 2 (relative quin-2 fluorescence change), CaM12” value (CaM12) was 0.022 ± 0.06 and the “amplitude 2 (relative quin-2 fluorescence change), CaM34” value (CaM34) was 0.027 ± 0.004.
With IKPAKRMKFKTVCYLLVQLMHCRKMFKA [AC1-C1b] the “number … phase 1, CaMWT” value (CaMWT; 22 °C) was 2, the “number … phase 2, CaMWT” value (CaMWT; 22 °C) was 1 and the “total Ca^2+ released” value (CaMWT; CaMWT with peptide, 22 °C) was 3 mol. For the same compound, the “amplitude 1 (relative quin-2 fluorescence change), CaMWT” value (CaMWT; 22 °C) was 0.053 ± 0.001, the “amplitude 2 (relative quin-2 fluorescence change), CaMWT” value (CaMWT; 22 °C) was 0.024 ± 0.006 and the “amplitude 1 (relative quin-2 fluorescence change), CaM12” value (CaM12) was 0.022 ± 0.010. For the same compound, the “amplitude 2 (relative quin-2 fluorescence change), CaM12” value (CaM12) was 0.012 ± 0.003 and the “amplitude 2 (relative quin-2 fluorescence change), CaM34” value (CaM34) was 0.032 ± 0.007.
With YSLAAVVLGLVQSLNRQRQKQLLNE [AC8-C2b] the “number … phase 1, CaMWT” value (CaMWT; 22 °C) was 2, the “number … phase 2, CaMWT” value (CaMWT; 22 °C) was 2 and the “total Ca^2+ released” value (CaMWT; CaMWT with peptide, 22 °C) was “four”. For the same compound, the “total relative amplitude, CaMWT” value (CaMWT; CaMWT with peptide, 22 °C) was about 0.12, the “amplitude 1 (relative quin-2 fluorescence change), CaMWT” value (CaMWT; 22 °C) was 0.054 ± 0.006 and the “amplitude 2 (relative quin-2 fluorescence change), CaMWT” value (CaMWT; 22 °C) was 0.053 ± 0.010. For the same compound, the “reduction of Ca^2+ dissociation speed, C-lobe” value (CaMWT; if slower release from both lobes, C-lobe) was 5 fold, the “reduction of Ca^2+ dissociation speed, N-lobe” value (CaMWT; if slower release from both lobes, N-lobe) was over 60 fold and the “amplitude, single-exponential fit, CaM12” value (CaM12; [2]) was 0.054 ± 0.004. For the same compound, the “rate constant, single-exponential fit, CaM12” value (CaM12; [2]) was 7.0 ± 1.3 s^–1, the “amplitude 1 (relative quin-2 fluorescence change), CaM12” value (CaM12) was 0.043 ± 0.007 and the “amplitude 2 (relative quin-2 fluorescence change), CaM12” value (CaM12) was 0.021 ± 0.001. The “amplitude 1 (relative quin-2 fluorescence change), CaM34” value (CaM34; as koff1, CaM34, 22 °C) was 0.049 ± 0.006.
